# Most compounds without a hit are left out; they make up all but 1.9% or so of the library.
# RAD54 branch = inhibitors of human RAD54 branch migration, primary screen, biochemical, fluorescence, single point | actives 0.14% (n = 360,000) | inhibition, % at 10.4 µM | RAD54 Holliday junction branch migration, FAM/BHQ fluorescence | DNA repair and recombination protein RAD54-like (Homo sapiens), Q92698;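 active = mean normalized replicate activity at least 40 and at least half of replicates scoring 40 or more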;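 note: 0% = median of neutral control wells and 100% = median of positive control wells; inhibitors cause a drop in the FAM fluorescence signal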
# Target sequence (Q92698 whole entry, looked up): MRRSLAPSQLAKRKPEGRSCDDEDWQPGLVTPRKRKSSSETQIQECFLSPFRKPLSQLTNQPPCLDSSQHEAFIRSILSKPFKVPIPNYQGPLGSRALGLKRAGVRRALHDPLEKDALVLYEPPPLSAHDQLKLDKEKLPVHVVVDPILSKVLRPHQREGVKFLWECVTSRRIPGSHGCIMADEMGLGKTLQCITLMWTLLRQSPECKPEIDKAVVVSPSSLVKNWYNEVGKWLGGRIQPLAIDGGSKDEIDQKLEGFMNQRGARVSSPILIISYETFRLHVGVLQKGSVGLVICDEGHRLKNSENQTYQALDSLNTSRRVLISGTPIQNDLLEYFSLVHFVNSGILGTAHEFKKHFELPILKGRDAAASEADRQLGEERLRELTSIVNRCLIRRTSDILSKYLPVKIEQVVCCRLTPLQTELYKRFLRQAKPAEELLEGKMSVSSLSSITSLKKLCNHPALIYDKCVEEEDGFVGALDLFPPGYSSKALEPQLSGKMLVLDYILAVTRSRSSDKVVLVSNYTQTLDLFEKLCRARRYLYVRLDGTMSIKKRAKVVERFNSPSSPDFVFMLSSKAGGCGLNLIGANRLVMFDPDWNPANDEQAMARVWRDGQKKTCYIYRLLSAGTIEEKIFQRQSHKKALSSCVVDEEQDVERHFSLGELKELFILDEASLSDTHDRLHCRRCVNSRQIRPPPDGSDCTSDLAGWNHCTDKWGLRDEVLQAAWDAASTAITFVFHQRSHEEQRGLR
# Ecoli rRNA inh = reduced GFP signal of wild-type E. coli, primary screen, bacterial rRNA inhibitor project, GFP/RFP fluorescence, OD600, single point | E. coli WT GFP vs humanized-ribosome RFP mutants, 24 h; active compounds read low; DMSO median 0, no signal -100 | GFP signal change (wild-type ribosome), % (concentration not given with the values) | actives 1.6% (n = 350,000) | AID 720706, 2013;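 active = significant combined selectivity score with lowered wild-type GFP, culture density cut under 30%, mutant RFP and density less affected; inactive = any of these conditions unmet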
# Cneo AK release = Cryptococcus neoformans cell lysis inducers, primary screen, AK release luminescence, single concentration; lysis activity, % at 15 µM; C. neoformans lysis, adenylate kinase release luminescence, 4 h; normalised: neutral wells 0, clomiphene wells 100; actives 0.2% (n = 360,000);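 active = mean lysis activity across replicates of at least 80%, whatever share of replicates individually reach that level; inactive = mean lysis activity below 80%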
#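 Signal: Adenylate kinase release luminescence | Assay system: Log-phase Cryptococcus neoformans yeast cells | Input: Cells at 5 × 10^6 per mL | Buffer or medium: Fresh YPD growth medium | Compound: Single dose | Schedule: Static 4 h at 37 °C with compound, 1 h detection | Controls: Clomiphene | Read-out: Luminescence rise reflecting yeast cell lysis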
# RAD52 inh = RAD52 DNA annealing inhibitors, primary screen, biochemical, FRET, single point, set 2; DNA repair protein RAD52 homolog (Homo sapiens), P43351; recombinant RAD52 DNA annealing, FRET fluorescence; inhibition, % at 18.7 µM; actives 0.46% (n = 360,000); AID 651710, 2012;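 active = every replicate showing at least 50% inhibition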
# PglD inh = C. jejuni PglD acetyltransferase inhibitors, primary screen, biochemical, DTNB colorimetric, single point. UDP-N-acetylbacillosamine N-acetyltransferase PglD (Campylobacter jejuni). actives 0.098% (n = 360,000). purified PglD enzyme, DTNB colorimetric CoA detection. AID 602405, 2012. inhibition, % at 12.5 µM; in the data active = inhibition above about 16%, passing the limit was not always enough
# The depositor's hits bear a star; · = no result shown.
SMILES,RAD54 branch,Ecoli rRNA inh,Cneo AK release,RAD52 inh,PglD inh
COCC(=O)N(C)C[C@@H]1Oc2ncc(C#CCC3CCCC3)cc2C(=O)N([C@@H](C)CO)C[C@H]1C,3.0,2.7,103.2*,-7.1,2.5
COc1ccccc1/C=C1\SC(=S)N(CCC(=O)NCCCn2ccnc2)C1=O,5.6,-23.9*,-1.2,-17.4,2.4
CCOC(=O)N1CCN(c2nc(-c3cccs3)nc3ccccc23)CC1,0.3,-3.7,2.5,-14.1,-0.3
Cc1cc(SCc2ccccc2Cl)nc(=O)[nH]1,6.6,-5.0,-6.4,-186.0,3.2
O=C(CC1CC1)N1CC(=O)N2[C@H](C1)[C@@H](c1ccc(C#Cc3ccccc3)cc1)[C@@H]2CO,·,-54.0,·,-9.0,·
Cn1cc(CNC(=O)c2cc(COc3ccc4c(c3)CCCC4)on2)cn1,-3.6,-32.5*,-2.1,-13.3,0.7
CC=Cc1ccc2n(c1=O)C[C@H]1[C@H](CO)[C@@H](C(=O)NCc3ccccc3F)N[C@@H]21 (mixture of isomers),-10.7,-1.4,43.7,-5.9,2.1
CN(C)CCCN=Cc1c(O)n(Cc2ccccc2)c(=O)c2ccccc12,12.1,·,5.1,·,-6.1
O=C(C[C@@H]1CC[C@@H]2[C@H](COC[C@H](O)CN2Cc2ccc(C(F)(F)F)cc2)O1)NCCc1ccccc1,2.4,-5.5,-0.2,14.5,-0.9
N#Cc1ccc(NC(=O)Nc2ccc(Oc3ccc(NC(=O)Nc4ccc(C#N)cc4)cc3)cc2)cc1,-10.5,-28.1*,-1.3,-4.8,3.6
COc1ccc(-c2ccc(C3[C@H]4CNC[C@@H]3N4Cc3cncnc3)cc2)cc1 (some centres not stated),·,6.0,·,11.5,·
C[C@H]1CN([C@@H](C)CO)C(=O)c2cc(C3=CCCC3)cnc2O[C@@H]1CN(C)C(=O)C1CC1,·,2.7,·,·,·
C[C@@H]1CN([C@@H](C)CO)C(=O)c2cc(N(C)C)ccc2O[C@@H]1CN(C)C(=O)Nc1cccc2ccccc12,0.1,-2.8,-1.0,0.6,2.6
Cc1cc(C)n(-c2nc(NCCCN(C)C)c3c4c(sc3n2)CCCC4)n1,21.5,·,-3.3,52.5*,2.7
COc1ccc(S(=O)(=O)Nc2ccc3c(c2)C(=O)N([C@H](C)CO)C[C@H](C)[C@H](CN(C)Cc2ccncc2)OCCCC[C@@H](C)O3)cc1,4.1,-4.0,-0.1,4.9,-1.5
O=C(N/N=C/c1ccc[nH]1)c1cc(-c2cccs2)nc2ccccc12,2.3,-24.1*,2.1,-8.3,-5.5
O=C1NC[C@H](CCCCN2C[C@H](Cc3ccccc3)N(CCc3ccc(O)cc3)C(=O)C2=O)N(CCc2ccc(O)cc2)C1=O,·,17.2,·,-13.7,·
Cc1ccc(S(=O)(=O)NCc2ccccc2NS(=O)(=O)c2ccc(C)cc2)cc1,·,-35.0,·,-3.2,·
COC(=O)c1ccc(NC(=O)c2cccc(C)c2[N+](=O)[O-])cc1,-4.2,-21.6*,-0.6,-5.9,-1.7
CN1C(=O)c2cc(NS(C)(=O)=O)ccc2OC[C@H]2O[C@H](CC(=O)N3CCOCC3)CC[C@@H]21,3.8,-3.2,0.8,0.6,-1.5
NS(=O)(=O)c1ccc(NC(=O)c2ccc(S(=O)(=O)N3CCCCCC3)cc2)cc1,-11.4,-19.8*,-1.0,-6.9,-4.5
Cn1nc(-c2ccccc2)c(N2CCCCC2)cc1=O,·,-41.5*,·,-5.2,·
COc1cccc(S(=O)(=O)Nc2ccc3c(c2)OC[C@H](C)NC[C@@H](C)[C@H](OC)CN(C)C3=O)c1,-3.2,0.5,86.5*,-2.7,1.4
O=C(CC1SC(N2CCCCC2)=NC1=O)Nc1cccc(C(=O)NCc2ccc(F)cc2)c1 (configuration not stated),10.6,2.2,-1.2,-12.1,1.9
O=C1C[C@H](c2ccccc2)C(=O)N[C@@H](c2ccccc2)C/C=C\C[C@@H](c2ccccc2)N1,·,-0.6,·,·,·
SMILES,RAD54 branch,Ecoli rRNA inh,Cneo AK release,RAD52 inh,PglD inh
C=CCn1c(O)c(N=NC(=S)Nc2ccccc2F)c2ccccc21,·,-20.8*,·,-3.2,·
C[C@@H]1CN([C@@H](C)CO)S(=O)(=O)c2ccc(C#C[C@@H](C)O)cc2O[C@@H]1CN(C)C(=O)C1CCC1,-2.2,1.1,42.6,11.1,0.4
CCOC(=O)c1cc2sccc2n1Cc1ccccc1,-8.0,·,-2.3,·,-3.5
COC(=O)C(CC#Cc1ccc2c(c1)[C@]1(C(=O)N2)[C@H](c2ccc(OCCO)cc2)N2[C@H](c3ccccc3)[C@H](c3ccccc3)OC(=O)[C@H]2[C@@H]1C(=O)N1CCc2cc(OC)c(OC)cc2C1)C(=O)OC,-3.7,·,-5.3,-49.8,-1.8
O=C(/C=C/Nc1ccccc1O)c1ccco1,·,3.5,·,-31.1,·
COC(=O)N/N=C/c1ccc(OS(=O)(=O)c2ccc(C)cc2)c(OC)c1,·,-28.4*,·,-14.4,·
O=C(N[C@@H]1CC[C@@H](CCn2cc(-c3ccccc3)nn2)O[C@H]1CO)c1cnccn1,-5.4,1.2,96.1*,9.4,-3.2
Cc1ccc(C(=O)NC(C#N)=C(Cl)Cl)cc1,·,-27.1*,·,-12.4,·
C[C@@H]1CN([C@@H](C)CO)C(=O)c2cc(NC(=O)c3ccncc3)ccc2O[C@@H](C)CCCCO[C@@H]1CN(C)Cc1ccc(C(=O)O)cc1,3.4,2.3,0.0,59.2*,0.4
O=C(C[C@@H]1CC[C@@H](NC(=O)Cc2ccccn2)[C@H](CO)O1)NCCCN1CCOCC1,-6.0,4.2,-2.4,-5.4,1.4
CCCNC(=O)[C@H]1[C@H](CO)[C@H]2Cn3c(cccc3=O)[C@@H]1N2C(=O)Nc1cc(F)ccc1F,-1.2,2.1,87.8*,20.9,0.6
Cc1ccc(S(=O)(=O)N[C@@H]2CC[C@@H](CC(=O)N3CCN(c4ccccc4)CC3)O[C@H]2CO)cc1,6.0,1.0,-0.2,6.1,0.6
O=C1Nc2ccc(Br)cc2C1Cc1ccccc1F (configuration not stated),-2.1,-3.5,-1.1,-7.2,-5.3
N#CC(CCc1ccc([N+](=O)[O-])cc1)(CCc1ccc([N+](=O)[O-])cc1)C(N)=O,-9.1,-19.3*,3.2,-281.1,-2.4
O=C1c2ccccc2-c2onc3c(N4CCN(CCO)CC4)cc(N4CCN(C(=O)c5ccco5)CC4)c1c23,30.9,-11.2,-1.2,-41.7,1.7
CCOc1ccc(NC(=O)CN(C)CC(=O)Nc2ccc(Br)cc2F)cc1OCC,·,-28.5*,·,-8.5,·
Cc1[nH]n(-c2ccccc2)c(=O)c1C(c1cccc([N+](=O)[O-])c1)c1c(C)[nH]n(-c2ccccc2)c1=O,·,-45.5*,·,-18.6,·
CCc1ccc(-c2cc(C(=O)N/N=C/c3ccco3)[nH]n2)cc1,·,-19.6*,·,7.7,·

# Screens from PubChem BioAssay.
